According to ChEMBL document CHEMBL1122702, “Radiohalogen-labeled imaging agents. 3. Compounds for measurement of brain blood flow by emission tomography” (J Med Chem, 1984):

Columns and labels:
Type in all cases: ADME, organism-based
Rattus norvegicus [1] = species: Rattus norvegicus; experiment: Ratio of distribution of the [131I]-labeled compound at 5 min in rat lung over uptake in blood; settings: other tissue
Outline: (§1)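 Male Sprague-Dawley rats (200–300 g, fed ad libitum), ether-anesthetized, got a tail-vein bolus of 0.2 mL saline containing 10–20 μCi 131I compound and were decapitated at the stated time. Organs were weighed and gamma-counted against a serially diluted external standard. Organ/blood ratio was calculated from % dose per gram of organ. Animal numbers per time point were 1–4.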

Rattus norvegicus [2] = species: Rattus norvegicus; experiment: The uptake of the 131 I-labeled compound at 30 min was evaluated in rat heart as Percent of injected dose per gram in the organ; settings: in vivo, 0.5 h
Outline: (§2)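 Male Sprague-Dawley rats (200–300 g, free access to food and water), lightly ether-anesthetized and restrained, received a 0.2 mL saline tail-vein bolus of 10–20 μCi 131I-labeled compound. They were decapitated at the stated time, and organs were excised, weighed and gamma-counted. Percent injected dose was determined against a calibrated external standard made by serial dilution of the injectate. n = 1–4 rats.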

Rattus norvegicus [3] = species: Rattus norvegicus; experiment: The uptake of the 131 I-labeled compound at 30 min was evaluated in rat liver as Percent of injected dose in the total organ; settings: in vivo, 0.5 h; outline: as §2
Rattus norvegicus [4] = species: Rattus norvegicus; experiment: The uptake of the 131 I-labeled compound at 30 min was evaluated in rat liver as Percent of injected dose per gram in the organ; settings: in vivo, 0.5 h; outline: as §2
Rattus norvegicus [5] = species: Rattus norvegicus; experiment: The uptake of the 131 I-labeled compound at 30 min was evaluated in rat lung as Percent of injected dose per gram in the organ; settings: in vivo, 0.5 h; outline: as §2
Rattus norvegicus [6] = species: Rattus norvegicus; experiment: The uptake of the 131 I-labeled compound at 5 min was evaluated in rat liver as Percent of injected dose per gram in the organ; settings: in vivo; outline: as §2
Rattus norvegicus [7] = species: Rattus norvegicus; experiment: The uptake of the 131 I-labeled compound at 5 min was evaluated in rat brain as Percent of injected dose in the total organ; settings: in vivo; outline: as §2
Rattus norvegicus [8] = species: Rattus norvegicus; experiment: Ratio of distribution of the [131I]-labeled compound at 5 min in rat liver over uptake in blood; settings: other tissue; outline: as §1
Rattus norvegicus [9] = species: Rattus norvegicus; experiment: The uptake of the 131 I-labeled compound at 30 min was evaluated in rat heart as Percent of injected dose in the total organ; settings: in vivo, 0.5 h; outline: as §2
Rattus norvegicus [10] = species: Rattus norvegicus; experiment: Ratio of distribution of the [131I]-labeled compound at 30 min in rat kidney over uptake in blood; settings: other tissue, 0.5 h; outline: as §1
Rattus norvegicus [11] = species: Rattus norvegicus; experiment: The uptake of the 131 I-labeled compound at 5 min was evaluated in rat liver as Percent of injected dose in the total organ; settings: in vivo; outline: as §2
Rattus norvegicus [12] = species: Rattus norvegicus; experiment: The uptake of the 131 I-labeled compound at 5 min was evaluated in rat kidney as Percent of injected dose per gram in the organ; settings: in vivo; outline: as §2
Rattus norvegicus [13] = species: Rattus norvegicus; experiment: The uptake of the 131 I-labeled compound at 5 min was evaluated in rat blood as Percent of injected dose per gram in the organ; settings: in vivo; outline: as §2
Rattus norvegicus [14] = species: Rattus norvegicus; experiment: Ratio of distribution of the [131I]-labeled compound at 30 min in rat heart over uptake in blood; settings: other tissue, 0.5 h; outline: as §1
Rattus norvegicus [15] = species: Rattus norvegicus; experiment: The uptake of the 131 I-labeled compound at 30 min was evaluated in rat blood as Percent of injected dose per gram in the organ; settings: in vivo, 0.5 h; outline: as §2
Rattus norvegicus [16] = species: Rattus norvegicus; experiment: The uptake of the 131 I-labeled compound at 30 min was evaluated in rat brain as Percent of injected dose in the total organ; settings: in vivo, 0.5 h; outline: as §2
Rattus norvegicus [17] = species: Rattus norvegicus; experiment: Ratio of distribution of the [131I]-labeled compound at 5 min in rat heart over uptake in blood; settings: other tissue; outline: as §1
Rattus norvegicus [18] = species: Rattus norvegicus; experiment: The uptake of the 131 I-labeled compound at 30 min was evaluated in rat kidney as Percent of injected dose in the total organ; settings: in vivo, 0.5 h; outline: as §2
Rattus norvegicus [19] = species: Rattus norvegicus; experiment: The uptake of the 131 I-labeled compound at 5 min was evaluated in rat kidney as Percent of injected dose in the total organ; settings: in vivo; outline: as §2
Rattus norvegicus [20] = species: Rattus norvegicus; experiment: The uptake of the 131 I-labeled compound at 30 min was evaluated in rat kidney as Percent of injected dose per gram in the organ; settings: in vivo, 0.5 h; outline: as §2
Rattus norvegicus [21] = species: Rattus norvegicus; experiment: The uptake of the 131 I-labeled compound at 5 min was evaluated in rat heart as Percent of injected dose per gram in the organ; settings: in vivo; outline: as §2
Rattus norvegicus [22] = species: Rattus norvegicus; experiment: Ratio of distribution of the [131I]-labeled compound at 30 min in rat liver over uptake in blood; settings: other tissue, 0.5 h; outline: as §1
Rattus norvegicus [23] = species: Rattus norvegicus; experiment: Ratio of distribution of the [131I]-labeled compound at 30 min in rat lung over uptake in blood; settings: other tissue, 0.5 h; outline: as §1
Rattus norvegicus [24] = species: Rattus norvegicus; experiment: The uptake of the 131 I-labeled compound at 5 min was evaluated in rat lung as Percent of injected dose per gram in the organ; settings: in vivo; outline: as §2
Rattus norvegicus [25] = species: Rattus norvegicus; experiment: The uptake of the 131 I-labeled compound at 30 min was evaluated in rat brain as Percent of injected dose per gram in the organ; settings: in vivo, 0.5 h; outline: as §2
Rattus norvegicus [26] = species: Rattus norvegicus; experiment: Ratio of distribution of the [131I]-labeled compound at 30 min in rat brain over uptake in blood; settings: 0.5 h; outline: as §1
Rattus norvegicus [27] = species: Rattus norvegicus; experiment: The uptake of the 131 I-labeled compound at 5 min was evaluated in rat brain as Percent of injected dose per gram in the organ; settings: in vivo; outline: as §2
Rattus norvegicus [28] = species: Rattus norvegicus; experiment: Ratio of distribution of the [131I]-labeled compound at 5 min in rat brain over uptake in blood; outline: as §1
Rattus norvegicus [29] = species: Rattus norvegicus; experiment: The uptake of the 131 I-labeled compound at 5 min was evaluated in rat heart as Percent of injected dose in the total organ; settings: in vivo; outline: as §2
Rattus norvegicus [30] = species: Rattus norvegicus; experiment: Ratio of distribution of the [131I]-labeled compound at 5 min in rat kidney over uptake in blood; settings: other tissue; outline: as §1
Rattus norvegicus [31] = species: Rattus norvegicus; experiment: The distribution of the 131 I-labeled compound at 5 min was evaluated in rat liver as Percent of injected dose in the total organ; settings: in vivo; outline: as §2
Rattus norvegicus [32] = species: Rattus norvegicus; experiment: The distribution of the 131 I-labeled compound at 30 min was evaluated in rat brain as Percent of injected dose in the total organ; settings: in vivo, 0.5 h; outline: as §2
Rattus norvegicus [33] = species: Rattus norvegicus; experiment: The distribution of the 131 I-labeled compound at 5 min was evaluated in rat brain as Percent of injected dose in the total organ; settings: in vivo; outline: as §2
Rattus norvegicus [34] = species: Rattus norvegicus; experiment: The distribution of the 131 I-labeled compound at 30 min was evaluated in rat heart as Percent of injected dose per gram in the organ; settings: in vivo, 0.5 h; outline: as §2
Rattus norvegicus [35] = species: Rattus norvegicus; experiment: The distribution of the 131 I-labeled compound at 5 min was evaluated in rat heart as Percent of injected dose per gram in the organ; settings: in vivo; outline: as §2
Rattus norvegicus [36] = species: Rattus norvegicus; experiment: The distribution of the 131 I-labeled compound at 30 min was evaluated in rat kidney as Percent of injected dose per gram in the organ; settings: in vivo, 0.5 h; outline: as §2
Rattus norvegicus [37] = species: Rattus norvegicus; experiment: The distribution of the 131 I-labeled compound at 30 min was evaluated in rat brain as Percent of injected dose per gram in the organ; settings: in vivo, 0.5 h; outline: as §2
Rattus norvegicus [38] = species: Rattus norvegicus; experiment: The distribution of the 131 I-labeled compound at 5 min was evaluated in rat kidney as Percent of injected dose in the total organ; settings: in vivo; outline: as §2
Rattus norvegicus [39] = species: Rattus norvegicus; experiment: The distribution of the 131 I-labeled compound at 5 min was evaluated in rat kidney as Percent of injected dose per gram in the organ; settings: in vivo; outline: as §2
Rattus norvegicus [40] = species: Rattus norvegicus; experiment: The distribution of the 131 I-labeled compound at 30 min was evaluated in rat blood as Percent of injected dose per gram in the organ; settings: in vivo, 0.5 h; outline: as §2
Rattus norvegicus [41] = species: Rattus norvegicus; experiment: The distribution of the 131 I-labeled compound at 5 min was evaluated in rat liver as Percent of injected dose per gram in the organ; settings: in vivo; outline: as §2
Rattus norvegicus [42] = species: Rattus norvegicus; experiment: The distribution of the 131 I-labeled compound at 5 min was evaluated in rat heart as Percent of injected dose in the total organ; settings: in vivo; outline: as §2
Rattus norvegicus [43] = species: Rattus norvegicus; experiment: The distribution of the 131 I-labeled compound at 30 min was evaluated in rat liver as Percent of injected dose in the total organ; settings: in vivo, 0.5 h; outline: as §2
Rattus norvegicus [44] = species: Rattus norvegicus; experiment: The distribution of the 131 I-labeled compound at 5 min was evaluated in rat lung as Percent of injected dose per gram in the organ; settings: in vivo; outline: as §2
Rattus norvegicus [45] = species: Rattus norvegicus; experiment: The distribution of the 131 I-labeled compound at 5 min was evaluated in rat blood as Percent of injected dose per gram in the organ; settings: in vivo; outline: as §2
Rattus norvegicus [46] = species: Rattus norvegicus; experiment: The distribution of the 131 I-labeled compound at 30 min was evaluated in rat heart as Percent of injected dose in the total organ; settings: in vivo, 0.5 h; outline: as §2
Rattus norvegicus [47] = species: Rattus norvegicus; experiment: The distribution of the 131 I-labeled compound at 30 min was evaluated in rat kidney as Percent of injected dose in the total organ; settings: in vivo, 0.5 h; outline: as §2
Rattus norvegicus [48] = species: Rattus norvegicus; experiment: The distribution of the 131 I-labeled compound at 5 min was evaluated in rat brain as Percent of injected dose per gram in the organ; settings: in vivo; outline: as §2
Rattus norvegicus [49] = species: Rattus norvegicus; experiment: The distribution of the 131 I-labeled compound at 30 min was evaluated in rat liver as Percent of injected dose per gram in the organ; settings: in vivo, 0.5 h; outline: as §2
Rattus norvegicus [50] = species: Rattus norvegicus; experiment: The distribution of the 131 I-labeled compound at 30 min was evaluated in rat lung as Percent of injected dose per gram in the organ; settings: in vivo, 0.5 h; outline: as §2

SMILES | Ratio (Rattus norvegicus [1]) | Ratio (Rattus norvegicus [8]) | Ratio (Rattus norvegicus [10]) | Ratio (Rattus norvegicus [14]) | Ratio (Rattus norvegicus [17]) | Ratio (Rattus norvegicus [22]) | Ratio (Rattus norvegicus [23]) | Ratio (Rattus norvegicus [26]) | Ratio (Rattus norvegicus [28]) | Ratio (Rattus norvegicus [30]) | Dose (Rattus norvegicus [31]) | Dose (Rattus norvegicus [32]) | Dose (Rattus norvegicus [33]) | Dose (Rattus norvegicus [34]) | Dose (Rattus norvegicus [35]) | Dose (Rattus norvegicus [36]) | Dose (Rattus norvegicus [37]) | Dose (Rattus norvegicus [38]) | Dose (Rattus norvegicus [39]) | Dose (Rattus norvegicus [40]) | other results
CCCCCCCCCCCCNC(C)Cc1cc(OC)c(I)cc1OC (stereo not given) | 13 | 2.5 | 1.4 | 1.2 | 1.2 | 3.3 | 8.1 | 0.14 | 0.1 | 1.2 |  |  |  |  |  |  |  |  |  |  | Dose (Rattus norvegicus [2]): 0.19%; Dose (Rattus norvegicus [3]): 7.9%; Dose (Rattus norvegicus [4]): 0.53%; Dose (Rattus norvegicus [5]): 1.3%; Dose (Rattus norvegicus [6]): 1.2%; Dose (Rattus norvegicus [7]): 0.084%; Dose (Rattus norvegicus [9]): 0.27%; Dose (Rattus norvegicus [11]): 17%; Dose (Rattus norvegicus [12]): 0.58%; Dose (Rattus norvegicus [13]): 0.48%; Dose (Rattus norvegicus [15]): 0.16%; Dose (Rattus norvegicus [16]): 0.046%; Dose (Rattus norvegicus [18]): 0.69%; Dose (Rattus norvegicus [19]): 1.8%; Dose (Rattus norvegicus [20]): 0.22%; Dose (Rattus norvegicus [21]): 0.6%; Dose (Rattus norvegicus [24]): 6.1%; Dose (Rattus norvegicus [25]): 0.022%; Dose (Rattus norvegicus [27]): 0.047%; Dose (Rattus norvegicus [29]): 1%
COc1cc(CC(C)NCC#N)c(OC)cc1I (stereo not given) | 24 | 4.8 | 9.2 | 3 | 4.7 | 9.2 | 15 | 2.4 | 3 | 15 | 8.4% | 0.61% | 0.61% | 0.39% | 0.52% | 1.2% | 0.31% | 4.8% | 1.5% | 0.13% | Dose (Rattus norvegicus [41]): 0.53%; Dose (Rattus norvegicus [42]): 0.69%; Dose (Rattus norvegicus [43]): 9.5%; Dose (Rattus norvegicus [44]): 2.6%; Dose (Rattus norvegicus [45]): 0.11%; Dose (Rattus norvegicus [46]): 0.3%; Dose (Rattus norvegicus [47]): 2.2%; Dose (Rattus norvegicus [48]): 0.3%; Dose (Rattus norvegicus [49]): 1.2%; Dose (Rattus norvegicus [50]): 1.9%
COc1cc(CC(C)NCC2CC2)c(OC)cc1I (stereo not given) | 65 | 4.5 | 8.6 | 3.3 | 7.6 | 11 | 26 | 2.1 | 2.8 | 9.2 | 3.9% | 0.35% | 0.62% | 0.3% | 0.91% | 0.77% | 0.19% | 2% | 1.1% | 0.09% | Dose (Rattus norvegicus [41]): 0.55%; Dose (Rattus norvegicus [42]): 0.71%; Dose (Rattus norvegicus [43]): 8.9%; Dose (Rattus norvegicus [44]): 7.8%; Dose (Rattus norvegicus [45]): 0.12%; Dose (Rattus norvegicus [46]): 0.23%; Dose (Rattus norvegicus [47]): 1.7%; Dose (Rattus norvegicus [48]): 0.33%; Dose (Rattus norvegicus [49]): 0.97%; Dose (Rattus norvegicus [50]): 2.4%
